From ChEMBL document CHEMBL1153600, “Synthesis of novel trans-stilbene derivatives and evaluation of their potent antioxidant and neuroprotective effects” (Eur J Med Chem, 2009)
Calls of active or inactive are those of the source. No cut-off for these calls is given here.

Experiments:
[1] = system: Radical scavenging activity; test: Antioxidant activity assessed as DPPH radical scavenging activity; assay type: functional
Summary of the method: (§1)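 DPPH radical bleaching, tested at 10, 50, 100 and 200 µM (printed as mM) following a published method, with resveratrol as reference.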

[2] = system: Radical scavenging activity; test: Antioxidant activity assessed as DPPH radical scavenging activity at 100 uM; assay type: functional; summary of the method: as §1
[3] = system: Radical scavenging activity; test: Antioxidant activity assessed as DPPH radical scavenging activity at 200 uM; assay type: functional; summary of the method: as §1
[4] = system: Radical scavenging activity; test: Antioxidant activity assessed as DPPH radical scavenging activity at 10 uM; assay type: functional; summary of the method: as §1
[5] = system: Radical scavenging activity; test: Antioxidant activity assessed as DPPH radical scavenging activity at 50 uM; assay type: functional; summary of the method: as §1
Cortical neurone [6] = test: Neuroprotective activity in ICR mouse cortical neuron cells assessed as prevention of glutamate-induced neurotoxicity at 10 to 50 uM after 24 hrs by LDH assay; assay type: functional
Summary of the method: (§2)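 Primary cortical cultures from ICR mouse embryos at gestational day 15, plated on poly-D-lysine/laminin at 4.8 × 10⁵ cells/well in MEM with 5% FCS and mouse serum. Compound at 1–50 µM was co-applied with glutamate 50 µM for 24 h at 37 °C. LDH released into the medium was followed by NADH consumption with pyruvate, read at 340 nm. Mean ± SD of three observations.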

BV-2 [7] = test: Antiinflammatory activity against mouse BV2 microglia cells assessed as inhibition of LPS-induced NO production after 24 hrs; assay type: functional; settings: BV-2, 24 h, read-out: ED50 (the source's name)
Summary of the method: (§3)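 BV-2 murine microglia kept in DMEM with 10% FBS and penicillin/streptomycin (37 °C, 5% CO2). Cells were plated at 1 × 10⁵ cells/mL and stimulated with LPS 100 ng/mL, alone or with compound at 1, 10 or 50 µM, for 24 h at 37 °C. Nitrite in the medium was read by Griess reagent at 540 nm. Mean ± SD of three observations.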

BV-2 [8] = test: Antiinflammatory activity against mouse BV2 microglia cells assessed as inhibition of LPS-induced NO production at 1 uM after 24 hrs; assay type: functional, cell-based; summary of the method: as §3
Cortical neurone [9] = test: Neuroprotective activity in ICR mouse cortical neuron cells assessed as prevention of glutamate-induced neurotoxicity at 1 uM after 24 hrs by LDH assay; assay type: functional; summary of the method: as §2
[10] = Neuroprotective activity in ICR mouse cortical neuron cells assessed as prevention of excitotoxic neuronal death after 24 hrs by LDH assay; assay type: functional; settings: Cortical neurone, read-out: ED50 (the source's name); summary of the method: as §2
BV-2 [11] = test: Antiinflammatory activity against mouse BV2 microglia cells assessed as inhibition of LPS-induced NO production at 10 to 50 uM after 24 hrs; assay type: functional, cell-based; summary of the method: as §3

SMILES | IC50 [1] [µM] | Activity [2] [%] | Activity [3] [%] | Activity [4] [%] | Activity [5] [%] | Activity (Cortical neurone [6]) | EC50 (BV-2 [7]) [µM] | Activity (BV-2 [8]) | Activity (Cortical neurone [9]) | EC50 [10] [µM] | Activity (BV-2 [11])
O=C(c1ccc(/C=C/c2ccc(O)c(O)c2)cc1)N1CCOCC1 | > 200 | 19.1 | 29.4 | 5.7 | 10.2 |  |  |  |  |  | 
O=C(c1ccc(/C=C/c2ccc(O)c(O)c2)cc1)N1CCC(Cc2ccccc2)CC1 | > 200 | 17.4 | 25.8 | 4.75 | 10.1 | Active | 1.12 | Active |  |  | 
CCCCCCCCCCNC(=O)c1ccc(/C=C/c2ccc(O)c(O)c2)cc1 | 47.9 | 75.2 | 79.1 | 18.5 | 42 |  |  |  |  |  | 
O=C(NCC1CCCO1)c1ccc(/C=C/c2ccc(O)c(O)c2)cc1 (configuration not stated) | > 200 | 26.5 | 31.7 | 16.7 | 18 |  |  |  |  |  | 
O=C(c1ccccc1)N1CCN(C(=O)c2ccc(/C=C/c3ccc(O)c(O)c3)cc2)CC1 | 185 | 36.7 | 59.1 | 17.2 | 24.6 |  |  |  |  |  | 
O=C(CNC(=O)c1ccccc1)OCc1ccc(/C=C/c2ccc(O)c(O)c2)cc1 | > 200 | 33.2 | 46.9 | 21.2 | 28.1 |  |  |  | Active |  | 
C=CCN1CCN(C(=O)c2ccc(/C=C/c3ccc(O)c(O)c3)cc2)CC1 | 141 | 40 | 62.4 | 24.8 | 31.2 |  |  |  |  |  | 
Oc1ccc(/C=C/c2cc(O)cc(O)c2)cc1 [RESVERATROL] | > 200 | 28.4 | 33.8 | 9.45 | 8.44 |  |  |  |  |  | 
CC1CCN(C(=O)c2ccc(/C=C/c3ccc(O)c(O)c3)cc2)CC1 | > 200 | 31.5 | 48.6 | 15.1 | 21.3 |  |  |  |  |  | 
OC/C=C/c1ccc(/C=C/c2ccc(O)c(O)c2)cc1 | > 200 | 11.5 | 17.3 | 6.82 | 8.64 |  |  |  |  |  | 
C=CCNC(=O)c1ccc(/C=C/c2ccc(O)c(O)c2)cc1 | 98.1 | 41.7 | 74.1 | 15 | 29 | Active | 1.95 |  |  | 29.6 | Active
COC(=O)c1ccc(/C=C/c2ccc(O)c(O)c2)cc1 | > 200 | 16.5 | 29.3 | 2.31 | 8.95 |  |  |  |  |  | 
O=C(NCCCN1CCCC1=O)c1ccc(/C=C/c2ccc(O)c(O)c2)cc1 | > 200 | 28.4 | 44 | 12.9 | 22.2 |  |  |  |  |  | 
O=C(Nc1ccccc1)c1ccc(/C=C/c2ccc(O)c(O)c2)cc1 | > 200 | 27.1 | 59.8 | 10.2 | 17.6 |  |  |  |  |  | 
O=C(NCc1ccccc1F)c1ccc(/C=C/c2ccc(O)c(O)c2)cc1 | 43.6 | 52.3 | 88 | 29.8 | 42.2 |  |  |  |  |  | 
O=C/C=C/c1ccc(/C=C/c2ccc(O)c(O)c2)cc1 | > 200 | 28.8 | 54.4 | 13.2 | 21.2 | Active | 1.51 | Active | Active | 42.3 | 
O=C(NCc1ccco1)c1ccc(/C=C/c2ccc(O)c(O)c2)cc1 | 69 | 48 | 79.2 | 21.9 | 35.1 | Active | 0.82 |  |  | 58.3 | Active
O=C(NC1CCCCC1)c1ccc(/C=C/c2ccc(O)c(O)c2)cc1 | 128 | 40.2 | 68.7 | 17.2 | 22.5 |  |  |  |  |  | 
COC(=O)/C=C/c1ccc(/C=C/c2ccc(O)c(O)c2)cc1 | > 200 | 5.73 | 5.29 | 5.91 | 5.31 |  |  |  |  |  | 
CCOC(=O)c1cccc(NC(=O)c2ccc(/C=C/c3ccc(O)c(O)c3)cc2)c1 | 127 | 44.1 | 62.8 | 21.3 | 29.3 |  |  |  |  |  | 
